Series [1] has as its target T1, Inosine-5'-monophosphate dehydrogenase 2 (Homo sapiens, UniProt P12268). As to the kind of experiment: Inhibition of human inosine-5'-monophosphate dehydrogenase 2.
A further series concerns CCRF-CEM. As to the kind of experiment: In vitro secondary T-cell (CEM) proliferation assay. The series is classed as functional, cell-based. The note with it: Homo sapiens. The procedure, abridged:
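Inhibition of CEM T-cell line proliferation. IC50 in μM, reported as the mean of n = 3 determinations.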

A short description of series [2]: Plasma clearance was evaluated after 10 uM/kg of intra arterial administration. Format: ADME, organism-based. The note with it: rat. The procedure, abridged:
(§1)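 Pharmacokinetics measured in rats.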

Series [3] in a line: Cmax was evaluated after 20 umol/kg of peroral administration. Format: ADME, organism-based. On the set-up: dose 20 umol/kg, route oral. The note with it: rat, in vivo, po. In a few lines:
as §1

A short description of series [4]: Half-life was evaluated after 10 uM/kg of intra arterial administration. Format: ADME, organism-based. The following applies: rat, in vivo. In a few lines:
as §1

The nature of series [5]: Bioavailability was evaluated after 20 uM/kg of peroral administration. The series is classed as ADME, organism-based. The note with it: rat, in vivo, po, read-out: Bioavailabiility. In a few lines:
as §1

Series [6] in a line: Vss was evaluated after 10 uM/kg of intra arterial administration. Format: ADME, organism-based. The note with it: rat, in vivo, read-out: Vss. The procedure, abridged: as §1
The test system of series [7] is Rattus norvegicus. As to the kind of experiment: Area under the curve was evaluated after 20 uM/kg of peroral administration. The series is classed as ADME, organism-based. The following applies: in vivo, po. The procedure, abridged:
as §1

Series [8] can be described thus: Half-life was evaluated after 20 uM/kg of peroral administration. Format: ADME, organism-based. The following applies: rat, in vivo, po. The procedure, abridged:
as §1

The subject of series [9] is Rattus norvegicus. As to the kind of experiment: Area under the curve was evaluated after 10 uM/kg of intra arterial administration. Format: ADME, organism-based. The following applies: in vivo, other. In a few lines:
as §1

Series [10] deals with T1, Inosine-5'-monophosphate dehydrogenase 2. As to the kind of experiment: In vitro concentration that causes 50% inhibition of Inosine-5'-monophosphate dehydrogenase 2. The procedure, abridged:
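Inhibition of IMPDH type II catalytic activity. IC50 reported as the mean of n = 3 determinations.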

SMILES strings stand for the structures. Some results are limits rather than exact numbers.

On to `COc1cccc(-c2cnc(Nc3ccc(-c4cnco4)c(OC)c3)o2)c1`, for which the IC50 in series [1] was 97 nM; with CCRF-CEM, greater than 10000 nM.
In the case of `COc1cc(Nc2ncc(-c3ccccc3N(C)C(=O)CCN3CCOCC3)o2)ccc1-c1cnco1`, the IC50 was found to be 13 nM in series [1] and 680 nM with CCRF-CEM.
With `CCOC(=O)c1ccccc1-c1cnc(Nc2ccc(-c3cnco3)c(OC)c2)o1`, the IC50 is 127 nM in [1] and greater than 10000 nM in the series with CCRF-CEM.
Consider `COc1cc(Nc2ncc(-c3ccccc3NC(C)=O)o2)ccc1-c1cnco1`, for which the IC50 in [1] amounted to 30 nM; in the series on CCRF-CEM, 1000 nM.
Regarding `COc1c(C)c2c(c(O)c1C/C=C(\C)CCC(=O)O)C(=O)OC2` [MYCOPHENOLIC ACID], in the series with CCRF-CEM, half-maximal inhibition (IC50) was put at 340 nM.
For `COc1cc(Nc2ncc(-c3ccccc3N(C)C(=O)Cn3cncn3)o2)ccc1-c1cnco1`, the IC50 in series [1] worked out at 13 nM; in the series with CCRF-CEM it was 650 nM.
For the compound `CNC(=O)c1ccccc1-c1cnc(Nc2ccc(-c3cnco3)c(OC)c2)o1`, the concentration for half-maximal inhibition (IC50) in series [1] amounted to 104 nM; in the series on CCRF-CEM it was 8000 nM.
`COc1cc(Nc2ncc(-c3ccccc3N(C)C(=O)Cn3cccn3)o2)ccc1-c1cnco1`: the IC50 was found to be 11 nM in series [1] and 890 nM with CCRF-CEM.
Regarding `CNCC(=O)N(C)c1ccccc1-c1cnc(Nc2ccc(-c3cnco3)c(OC)c2)o1`, the IC50 in series [1] was 22 nM; in the series on CCRF-CEM, 960 nM.
As for `COc1ccc(-c2cnc(Nc3ccc(-c4cnco4)c(OC)c3)o2)cc1`, the IC50 turned out to be 115 nM in [1] and 9000 nM in the series with CCRF-CEM.
For `COc1cc(Nc2ncc(-c3ccccc3N(C)C(=O)CN3CCN(C)CC3)o2)ccc1-c1cnco1`, the IC50 in series [1] is 17 nM; with CCRF-CEM, 940 nM.
On to `COc1cc(NC(=O)Nc2cccc(CNC(=O)O[C@H]3CCOC3)c2)ccc1-c1cnco1` [MERIMEPODIB], for which the values for the IC50 (in series [1]; in the series with CCRF-CEM) were 10 nM and 430 nM, respectively.
For `COc1cc(Nc2ncc(-c3ccccc3N(C)C(=O)CN(C)C)o2)ccc1-c1cnco1` the same measures were 15 nM and 1000 nM.
The matching figures for `COc1cc(Nc2ncc(-c3ccccc3OC)o2)ccc1-c1cnco1`: 23 nM and 7000 nM.
Take `COc1cc(Nc2ncc(-c3ccccc3N(C)C(=O)CNC(C)(C)C)o2)ccc1-c1cnco1`: the IC50 in [1] was determined as 20 nM; with CCRF-CEM, 700 nM.
The matching figures for `COc1cc(Nc2ncc(-c3ccc(C)cc3)o2)ccc1-c1cnco1`: 85 nM and greater than 10000 nM.
`COc1cc(Nc2ncc(-c3ccccc3N(C)C(=O)CN3CCOCC3)o2)ccc1-c1cnco1` yielded a clearance in series [2] of 71 mL/min/kg. The same compound registered a Cmax in series [3] of 1500 nM. The half-life in [4] was 5.9 h; in series [8], 2.5 h. It took 12 nM to reach half-maximal inhibition in [1] (IC50). In addition, the bioavailability in series [5] amounted to 25%. In addition, the Vd in series [6] came to 2.1 L/kg. The results for the AUC in the series with Rattus norvegicus [7] and with Rattus norvegicus [9] were 1.2 µM·h and 2.37 µM·h, respectively.
Consider `COc1cc(Nc2ncc(-c3cccc(C)c3)o2)ccc1-c1cnco1`, for which the IC50 in series [1] is 70 nM; in the series on CCRF-CEM, greater than 10000 nM.
Take `COc1cc(Nc2nc(C)c(-c3ccccc3)o2)ccc1-c1cnco1`: the results for the IC50 (in series [1]; in the series on CCRF-CEM) were 27 nM and 9000 nM, respectively.
As to `COc1cc(Nc2ncc(-c3ccccc3C(=O)O)o2)ccc1-c1cnco1`, the inhibition in series [10] was found to be 11%.
Regarding `COc1cc(Nc2ncc(-c3ccccc3N(C)C(C)=O)o2)ccc1-c1cnco1`, the half-inhibitory concentration (IC50) in series [1] came to 18 nM; with CCRF-CEM, 730 nM.
On to `COc1cc(Nc2ncc(-c3ccccc3C)o2)ccc1-c1cnco1`, for which the results for the IC50 (in [1]; in the series with CCRF-CEM) were 25 nM and greater than 10000 nM, respectively.
In the case of `CCc1nc(Nc2ccc(-c3cnco3)c(OC)c2)oc1-c1ccccc1`, the values for the IC50 (in series [1]; in the series with CCRF-CEM) were 86 nM and greater than 10000 nM, respectively.
`COc1cc(Nc2ncc(-c3ccccc3)o2)ccc1-c1cnco1`: the values for the IC50 (in [1]; in the series on CCRF-CEM) were 20 nM and 7000 nM, respectively.
Take `COc1cc(Nc2ncc(-c3ccccc3C(=O)N(C)C)o2)ccc1-c1cnco1`: the IC50 in series [1] came out at 141 nM; with CCRF-CEM, 9000 nM.

In general, IC50 refers to the concentration needed to halve the response being measured. The low end stands for higher potency, the high end for lower potency. By clearance is commonly meant a measure of how efficiently the substance is removed, as volume per time. By Cmax is commonly meant the highest concentration seen after dosing. For orientation: half-life means how long it takes for the measured level to halve. For orientation: AUC means concentration integrated over time. Usually inhibition stands for the relative decrease from the control value, in per cent.
